# Experimental data taken from ChEMBL document CHEMBL4145448, “Broad activity of diphenyleneiodonium analogues against Mycobacterium tuberculosis, malaria parasites and bacterial pathogens” (Eur J Med Chem, 2018).
# What was measured:
# Plasmodium falciparum = experiment: Growth inhibition of CQ-sensitive GFP-fused Plasmodium falciparum D10 after 90 hrs by ethidium bromide staining based flow cytometry; format: functional, organism-based; details: D10, 90 h
# Summary of the method: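 Parasites cultured in human O+ erythrocytes in RPMI-HEPES pH 7.4 with hypoxanthine, NaHCO3, gentamicin and 0.5% Albumax II under 1% O2/4% CO2 at 37 °C. Synchronised to rings with heparin plus sorbitol. Set up at 1% parasitaemia and 1% haematocrit with 10x compound added. Cultured 90 h to next-cycle trophozoites. Stained with 10 µg/mL ethidium bromide for 1 h, washed, parasitaemia counted by flow cytometry with GFP gating.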
# Pseudomonas aeruginosa [1] = experiment: Antibacterial activity against Pseudomonas aeruginosa ATCC 27853 after 18 hrs by broth microdilution method; format: functional; details: ATCC 27853, 18 h
# Summary of the method: (§1)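 Broth microdilution per CLSI in cation-adjusted Mueller-Hinton broth. 100 µL inoculum (~10^6 cfu/mL in CaMHB) mixed with 100 µL CaMHB containing compound, 0 to 128 µM. Incubated 18 h at 37 °C. MIC taken as the lowest concentration with no visible growth. Polymyxin B served as positive control. Isolates were stored at -80 °C in tryptone soy broth with 20% glycerol.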
# Pseudomonas aeruginosa [2] = experiment: Antibacterial activity against Pseudomonas aeruginosa isolate 912 after 18 hrs by broth microdilution method; format: functional; details: isolate 912, 18 h; summary of the method: as §1
# Pseudomonas aeruginosa [3] = experiment: Antibacterial activity against Pseudomonas aeruginosa isolate 19147nm after 18 hrs by broth microdilution method; format: functional; summary of the method: as §1
# Pseudomonas aeruginosa [4] = experiment: Antibacterial activity against Pseudomonas aeruginosa isolate M146201 after 18 hrs by broth microdilution method; format: functional; details: isolate M146201, 18 h; summary of the method: as §1
# Acinetobacter baumannii [5] = experiment: Antibacterial activity against Acinetobacter baumannii ATCC 19606 after 18 hrs by broth microdilution method; format: functional; details: ATCC 19606 = CIP 70.34 = JCM 6841, 18 h; summary of the method: as §1
# Acinetobacter baumannii [6] = experiment: Antibacterial activity against Acinetobacter baumannii isolate 246-01-C after 18 hrs by broth microdilution method; format: functional; summary of the method: as §1
# Acinetobacter baumannii [7] = experiment: Antibacterial activity against Acinetobacter baumannii ATCC 19606 col10 after 18 hrs by broth microdilution method; format: functional; details: ATCC 19606 = CIP 70.34 = JCM 6841 col10, 18 h; summary of the method: as §1
# Klebsiella pneumoniae [8] = experiment: Antibacterial activity against Klebsiella pneumoniae ATCC 13883 after 18 hrs by broth microdilution method; format: functional; details: ATCC 13883, 18 h; summary of the method: as §1
# Klebsiella pneumoniae [9] = experiment: Antibacterial activity against Klebsiella pneumoniae isolate M320445 after 18 hrs by broth microdilution method; format: functional; details: isolate M320445, 18 h; summary of the method: as §1
# Klebsiella pneumoniae [10] = experiment: Antibacterial activity against Klebsiella pneumoniae isolate 224-11-C after 18 hrs by broth microdilution method; format: functional; summary of the method: as §1
# Enterococcus faecium = experiment: Antibacterial activity against vancomycin-resistant Enterococcus faecium ATCC 700221 after 18 hrs by broth microdilution method; format: functional; details: ATCC 700221, 18 h; summary of the method: as §1
# Escherichia coli [11] = experiment: Antibacterial activity against Escherichia coli N2381 after 18 hrs by broth microdilution method; format: functional; details: N2381, 18 h; summary of the method: as §1
# Escherichia coli [12] = experiment: Antibacterial activity against Escherichia coli N11281 after 18 hrs by broth microdilution method; format: functional; details: N11281, 18 h; summary of the method: as §1
# Staphylococcus aureus [13] = experiment: Antibacterial activity against vancomycin-intermediate Staphylococcus aureus ATCC 700698 after 18 hrs by broth microdilution method; format: functional; details: ATCC 700698, 18 h; summary of the method: as §1
# Staphylococcus aureus [14] = experiment: Antibacterial activity against vancomycin-resistant Staphylococcus aureus ATCC 700699 after 18 hrs by broth microdilution method; format: functional; details: ATCC 700699, 18 h; summary of the method: as §1
# [15] = Selectivity index, ratio of CC50 for human HepG2 cells in presence of 1% FBS to MIC for Pseudomonas aeruginosa ATCC 27853; format: toxicity; details: read-out: Selectivity Index
# Summary of the method: (§2)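 Selectivity index is CC50 (1% FBS) divided by MIC. […] They then got compound at 300 to 0.14 µM (3-fold steps) for 24 h at 37 °C, 5% CO2. Resazurin (10 µM, 2 h) was read at ex/em 560/590 in duplicate wells. For MIC, CLSI broth microdilution was run in CaMHB with ~10^6 cfu/mL inoculum and 0–128 µM compound.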
# [16] = Selectivity index, ratio of CC50 for human HepG2 cells in presence of 1% FBS to MIC for Pseudomonas aeruginosa isolate 912; format: toxicity; details: read-out: Selectivity Index; summary of the method: as §2
# [17] = Selectivity index, ratio of CC50 for human HepG2 cells in presence of 1% FBS to MIC for Pseudomonas aeruginosa isolate 18878B klon 1; format: toxicity; details: read-out: Selectivity Index; summary of the method: as §2
# [18] = Selectivity index, ratio of CC50 for human HepG2 cells in presence of 1% FBS to MIC for Pseudomonas aeruginosa isolate M146201; format: toxicity; details: read-out: Selectivity Index; summary of the method: as §2
# [19] = Selectivity index, ratio of CC50 for human HepG2 cells in presence of 1% FBS to MIC for Acinetobacter baumannii isolate 246-01-C; format: toxicity; details: read-out: Selectivity Index
# [20] = Selectivity index, ratio of CC50 for human HepG2 cells in presence of 1% FBS to MIC for Acinetobacter baumannii ATCC 17978; format: toxicity; details: read-out: Selectivity Index
# [21] = Selectivity index, ratio of CC50 for human HepG2 cells in presence of 1% FBS to MIC for Acinetobacter baumannii ATCC 19606 col10; format: toxicity; details: read-out: Selectivity Index
# [22] = Selectivity index, ratio of CC50 for human HepG2 cells in presence of 1% FBS to MIC for Klebsiella pneumoniae isolate M320445; format: toxicity; details: read-out: Selectivity Index
# [23] = Selectivity index, ratio of CC50 for human HepG2 cells in presence of 1% FBS to MIC for Klebsiella pneumoniae isolate 1; format: toxicity; details: read-out: Selectivity Index
# [24] = Selectivity index, ratio of CC50 for human HepG2 cells in presence of 1% FBS to MIC for methicillin-resistant Staphylococcus aureus ATCC 43300; format: toxicity; details: read-out: Selectivity Index; summary of the method: as §2
# [25] = Selectivity index, ratio of CC50 for human HepG2 cells in presence of 1% FBS to MIC for Klebsiella pneumoniae isolate 248-33-D; format: toxicity; details: read-out: Selectivity Index
# [26] = Selectivity index, ratio of CC50 for human HepG2 cells in presence of 1% FBS to MIC for Escherichia coli N4149; format: toxicity; details: read-out: Selectivity Index
# [27] = Selectivity index, ratio of CC50 for human HepG2 cells in presence of 1% FBS to MIC for Escherichia coli N11281; format: toxicity; details: read-out: Selectivity Index
# [28] = Selectivity index, ratio of CC50 for human HepG2 cells in presence of 1% FBS to MIC for vancomycin-resistant Enterococcus faecium ATCC 700221; format: toxicity; details: read-out: Selectivity Index; summary of the method: as §2
# [29] = Selectivity index, ratio of CC50 for human HepG2 cells in presence of 1% FBS to MIC for vancomycin-intermediate Staphylococcus aureus ATCC 700698; format: toxicity; details: read-out: Selectivity Index; summary of the method: as §2
# [30] = Selectivity index, ratio of CC50 for human HepG2 cells in presence of 1% FBS to IC50 for CQ-sensitive GFP-fused Plasmodium falciparum D10; format: toxicity; details: read-out: Ratio IC50
# [31] = Cytotoxicity against human HepG2 cells after 24 hrs in presence of 1% FBS by resazurin dye based assay; format: cell-based
# Summary of the method: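 HepG2 cells seeded at 4000/well in DMEM with 1% FBS and allowed to attach for 24 h at 37 °C, 5% CO2. Compounds added from 300 to 0.14 µM in 3-fold steps and incubated 24 h. 10 µM resazurin added for 2 h, fluorescence read at ex/em 560/590. Percent viability computed relative to untreated and negative controls, duplicate wells.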
SMILES,IC50 (Plasmodium falciparum),MIC (Pseudomonas aeruginosa [1]),MIC (Pseudomonas aeruginosa [2]),MIC (Pseudomonas aeruginosa [3]),MIC (Pseudomonas aeruginosa [4]),MIC (Acinetobacter baumannii [5]),MIC (Acinetobacter baumannii [6]),MIC (Acinetobacter baumannii [7]),MIC (Klebsiella pneumoniae [8]),MIC (Klebsiella pneumoniae [9]),MIC (Klebsiella pneumoniae [10]),MIC (Enterococcus faecium),MIC (Escherichia coli [11]),MIC (Escherichia coli [12]),MIC (Staphylococcus aureus [13]),MIC (Staphylococcus aureus [14]),selectivity ratio [15],selectivity ratio [16],selectivity ratio [17],selectivity ratio [18],other results
Fc1ccc2c(c1)-c1ccccc1[I+]2,100 nM,18 µM,2.2 µM,1.1 µM,4.5 µM,4.5 µM,4.5 µM,2.2 µM,18 µM,18 µM,36 µM,4.5 µM,18 µM,18 µM,18 µM,9.1 µM,0.67,5.3,5.3,2.7,selectivity ratio [19]: 2.7; selectivity ratio [20]: 5.3; selectivity ratio [21]: 5.3; selectivity ratio [22]: 0.67; selectivity ratio [23]: 0.33; selectivity ratio [24]: 2.7; selectivity ratio [25]: 0.67; selectivity ratio [26]: 0.33; selectivity ratio [27]: 0.67; selectivity ratio [28]: 2.7; selectivity ratio [29]: 0.67; selectivity ratio [30]: 125; CC50 at 24 h [31]: 11900 nM
N#Cc1ccc2c(c1)-c1ccccc1[I+]2,40 nM,71 µM,8.8 µM,4.4 µM,8.8 µM,18 µM,18 µM,2.2 µM,35 µM,71 µM,> 71 µM,1.1 µM,71 µM,71 µM,8.8 µM,8.8 µM,0.32,2.5,2.5,2.5,selectivity ratio [19]: 0.13; selectivity ratio [20]: 5.1; selectivity ratio [21]: 10; selectivity ratio [22]: 0.32; selectivity ratio [23]: > 0.32; selectivity ratio [24]: 20; selectivity ratio [25]: 0.32; selectivity ratio [26]: > 0.32; selectivity ratio [27]: 0.32; selectivity ratio [28]: 20; selectivity ratio [29]: 2.5; selectivity ratio [30]: 531; CC50 at 24 h [31]: 22300 nM
Cc1ccc2c(c1)[I+]c1ccccc1-2.O=S(=O)([O-])C(F)(F)F,230 nM,72 µM,4.5 µM,4.5 µM,36 µM,9.1 µM,18 µM,4.5 µM,72 µM,36 µM,72 µM,4.5 µM,72 µM,36 µM,9.1 µM,9.05 µM,0.05,0.81,0.81,0.11,selectivity ratio [19]: 0.21; selectivity ratio [20]: 0.81; selectivity ratio [21]: 0.81; selectivity ratio [22]: 0.11; selectivity ratio [23]: 0.05; selectivity ratio [24]: 0.81; selectivity ratio [25]: 0.05; selectivity ratio [26]: 0.05; selectivity ratio [27]: 0.11; selectivity ratio [28]: 0.81; selectivity ratio [29]: 0.41; selectivity ratio [30]: 15.8; CC50 at 24 h [31]: 3600 nM
Clc1ccc2c(c1)-c1ccccc1[I+]2,80 nM,8.7 µM,4.3 µM,4.3 µM,4.3 µM,4.3 µM,4.3 µM,2.2 µM,8.7 µM,35 µM,35 µM,8.7 µM,17 µM,17 µM,4.3 µM,4.3 µM,1.9,3.7,7.5,3.7,selectivity ratio [19]: 3.7; selectivity ratio [20]: 7.5; selectivity ratio [21]: 7.5; selectivity ratio [22]: 0.47; selectivity ratio [23]: 0.47; selectivity ratio [24]: 7.5; selectivity ratio [25]: 0.93; selectivity ratio [26]: 0.93; selectivity ratio [27]: 0.93; selectivity ratio [28]: 1.9; selectivity ratio [29]: 3.7; selectivity ratio [30]: 194; CC50 at 24 h [31]: 16100 nM
